Reference: ChEMBL document CHEMBL1250524, “Novel imidazoline compounds as partial or full agonists of D2-like dopamine receptors inspired by I2-imidazoline binding sites ligand 2-BFI” (Bioorg Med Chem, 2010)

How the values were obtained:
[1] = Displacement of [3H]2BFI from I2 imidazoline binding site in rat brain membrane; format: cell membranes
Summary of the method: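 Rat whole-brain membranes (about 300 µg protein) incubated to equilibrium (30 min, room temperature) with 1 nM [3H]2-BFI and increasing compound concentrations in 50 mM Tris–HCl, 1 mM MgCl2, pH 7.4. Nonspecific binding defined with 10 µM BU224. Filtration, scintillation counting. At least six concentrations; IC50 converted to Ki by Cheng–Prusoff; 3–5 experiments in triplicate.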

[2] = Displacement of [3H]YM-09-151-2 from D2-like receptor in pig striatal membrane; format: cell membranes, Sus scrofa, Striatum
Summary of the method: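 Pig striatal membranes (about 200 µg protein) in Tris–HCl pH 7.4 with protease inhibitors, incubated to equilibrium (60 min, 30 °C) with 0.3 nM [3H]YM-09-151-2 and at least six compound concentrations. Nonspecific binding defined with 2.5 mM dopamine. Filtration, scintillation counting. IC50 converted to Ki by Cheng–Prusoff; 3–5 experiments in triplicate. Radioligand Kd 0.40 nM.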

[3] = target: T1, Adrenergic receptor alpha-2 (Rattus norvegicus, UniProt P22086+P19328+P22909); test: Displacement of [3H]RX821002 from alpha2 adrenergic receptor in rat brain membrane; format: cell membranes
T1 sequence (P22086 whole entry): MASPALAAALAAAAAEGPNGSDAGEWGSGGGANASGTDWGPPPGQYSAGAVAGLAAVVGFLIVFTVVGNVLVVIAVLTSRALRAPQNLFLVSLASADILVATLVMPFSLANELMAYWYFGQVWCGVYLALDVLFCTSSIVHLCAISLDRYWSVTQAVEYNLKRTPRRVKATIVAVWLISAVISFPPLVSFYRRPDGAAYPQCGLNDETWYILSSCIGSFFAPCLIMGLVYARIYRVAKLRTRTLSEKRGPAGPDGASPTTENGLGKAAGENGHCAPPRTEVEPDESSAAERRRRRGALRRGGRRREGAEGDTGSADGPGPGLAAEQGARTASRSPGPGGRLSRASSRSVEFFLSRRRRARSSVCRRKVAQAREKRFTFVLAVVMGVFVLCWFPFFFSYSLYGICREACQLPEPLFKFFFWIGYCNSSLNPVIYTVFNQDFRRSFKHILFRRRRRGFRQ
T1 sequence (P19328 whole entry): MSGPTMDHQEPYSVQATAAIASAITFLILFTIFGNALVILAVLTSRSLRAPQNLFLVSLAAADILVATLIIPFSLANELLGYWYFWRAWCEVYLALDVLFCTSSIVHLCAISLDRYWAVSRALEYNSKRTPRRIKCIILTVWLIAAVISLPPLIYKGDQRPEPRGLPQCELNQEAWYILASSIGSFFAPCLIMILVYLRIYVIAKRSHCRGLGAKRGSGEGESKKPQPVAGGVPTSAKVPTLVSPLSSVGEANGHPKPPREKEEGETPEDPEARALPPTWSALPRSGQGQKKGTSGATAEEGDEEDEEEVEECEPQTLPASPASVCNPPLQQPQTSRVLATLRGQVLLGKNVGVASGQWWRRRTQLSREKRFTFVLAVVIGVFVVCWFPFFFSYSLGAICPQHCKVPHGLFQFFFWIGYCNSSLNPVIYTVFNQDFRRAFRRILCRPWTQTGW
T1 sequence (P22909 whole entry): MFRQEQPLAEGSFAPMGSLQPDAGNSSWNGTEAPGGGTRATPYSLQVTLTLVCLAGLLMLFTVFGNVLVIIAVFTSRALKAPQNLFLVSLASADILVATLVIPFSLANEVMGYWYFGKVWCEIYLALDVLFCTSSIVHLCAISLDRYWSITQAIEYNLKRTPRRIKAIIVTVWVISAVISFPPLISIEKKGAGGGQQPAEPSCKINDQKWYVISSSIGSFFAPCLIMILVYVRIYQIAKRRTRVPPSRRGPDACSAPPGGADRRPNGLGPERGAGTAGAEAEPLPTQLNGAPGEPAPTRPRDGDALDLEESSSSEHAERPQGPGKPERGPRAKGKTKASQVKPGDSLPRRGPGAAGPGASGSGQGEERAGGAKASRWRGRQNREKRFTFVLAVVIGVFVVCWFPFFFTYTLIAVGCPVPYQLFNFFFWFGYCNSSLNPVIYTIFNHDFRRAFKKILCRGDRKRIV

[4] = Agonist activity at D2-like receptor in pig striatal membrane assessed as [35S]GTPgammaS binding; format: functional, cell membranes, Sus scrofa, Striatum
Summary of the method: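 Porcine striatal membranes incubated 60 min at 30 °C in 50 mM Tris–HCl pH 7.4 with GDP, 5 mM MgCl2, 0.1 mM EDTA, 0.2 mM EGTA, 0.2 mM DTT, 150 mM NaCl, 0.2 nM [35S]GTPγS and six compound concentrations. Nonspecific binding defined with unlabeled GTPγS. Filtration, scintillation counting. EC50 by nonlinear regression, three independent experiments. Intrinsic activity set relative to dopamine %Emax = 1.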

Rattus norvegicus [5] = test: Anxiolytic-like activity in Wistar rat assessed as rearing activity at 0.0149 uM/kg, icv by open field test; format: functional
Summary of the method: (§1)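 Male Wistar rats (200–225 g, 8 per group) given ip zolazepam/tiletamine anaesthesia before a cannula was implanted in the right lateral ventricle. Compound given icv at 0.0149 µM/kg; controls received physiological solution. Open field with two photocell rows: lower-row breaks counted as ambulatory episodes, upper-row breaks as rearing. Read-out is the % of episodes in the central area, mean ± SE.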

Rattus norvegicus [6] = test: Anxiolytic-like activity in Wistar rat assessed as ambulatory activity at 0.0149 uM/kg, icv by open field test; format: functional; summary of the method: as §1
[7] = Displacement of [3H]SCH23390 from dopamine D1-like receptor pig striatal membrane

| SMILES | Ki [1] [µM] | Ki [2] [µM] | Ki [3] [µM] | EC50 [4] [µM] | Activity (Rattus norvegicus [5]) [%] | Activity (Rattus norvegicus [6]) [%] | Kd [7] [µM] |
| --- | --- | --- | --- | --- | --- | --- | --- |
| Oc1ccc2oc(C3=NCCN3)cc2c1 | 0.0881 | > 100 | 2.95 | – | – | – | – |
| CN1CCN=C1c1cc2cc(O)ccc2o1 | – | > 100 | – | – | – | – | – |
| CCN1CCN=C1c1cc2cc(O)ccc2o1 | > 100 | > 100 | 25.5 | – | – | – | – |
| CCCN1CCN=C1c1cc2cc(O)ccc2o1 | 0.7 | 15.8 | 3.64 | – | – | – | – |
| Oc1ccc2cc(C3=NCCN3)oc2c1 | 0.076 | 14.5 | 11 | 5.7 | – | – | – |
| CCCN1CCN=C1c1cc2ccc(O)cc2o1 | 2.1 | 13.8 | 1.92 | 13.3 | – | – | – |
| Oc1cc2cc(C3=NCCN3)oc2cc1O | 5.69 | > 100 | 24.21 | – | – | – | – |
| CCCN1CCN=C1c1cc2cc(O)c(O)cc2o1 | 28 | > 100 | 10.16 | – | – | – | – |
| Oc1ccc2oc(C3=NCCN3Cc3ccccc3)cc2c1 | 1.1 | 5 | 4.39 | 6.3 | – | – | – |
| Oc1ccc2cc(C3=NCCN3Cc3ccccc3)oc2c1 | 5.78 | 5.66 | 2.08 | 5.8 | 2 | 6.3 | – |
| Oc1cc2cc(C3=NCCN3Cc3ccccc3)oc2cc1O | 10.4 | 18.5 | 4.43 | 11.9 | – | – | – |
| c1ccc2oc(C3=NCCN3)cc2c1 | 0.0034 | 47 | – | 37.7 | – | – | – |
| NCCc1ccc(O)c(O)c1 [DOPAMINE] | – | 3.9 | – | 4.8 | – | – | 0.00133 |
| N[C@@H](Cc1ccc(O)c(O)c1)C(=O)O [LEVODOPA] | – | – | – | – | 2 | 5.7 | – |
